Here are results for 25 compounds from ChEMBL document CHEMBL4325827, “Bifidenone: Structure-Activity Relationship and Advanced Preclinical Candidate” (J Med Chem, 2018).

As a reminder, the IC50 is the midpoint of a concentration-inhibition curve.

Bounds are passed on as bounds.

In one experiment the test system is M14. The experiment is described as follows: Antiproliferative activity against human M14 cells after 72 hrs by CellTiter 96 aqueous nonradioactive cell proliferation assay. It is filed as functional, cell-based. The settings on record: M14, 72 h. An outline of the steps: (§1)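 Antiproliferation in cultured tumour cells, at least 3 replicate wells per concentration per experiment. NCI-H460 came from ATCC. M14, NCI/ADR-RES, OVCAR-4, HCT-15, ACHN and SF-295 came from the National Cancer Institute. IC50 reported from single experiments where no SD is given.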

For another experiment, the system named is NCI-H460. The experiment is described as follows: Antiproliferative activity against human NCI-H460 cells after 72 hrs by CellTiter 96 aqueous nonradioactive cell proliferation assay. It is filed as functional, cell-based. The settings on record: NCI-H460, 72 h. An outline of the steps: as §1

Turning to `C=CC[C@H]1C[C@]2([C@@H](C)Cc3ccc(OC)c(C(=O)NC)c3)OCOC2=CC1=O`, the IC50 amounted to 1400 nM in the experiment with M14 and 1100 nM in the experiment on NCI-H460.

`C=CC[C@H]1C[C@]2([C@@H](C)Cc3cc(NC(C)=O)c(OC)cc3F)OCOC2=CC1=O`: the IC50 with M14 is 52 nM; in the experiment on NCI-H460, 71 nM.

For `C=CC[C@H]1C[C@]2([C@@H](C)Cc3cc(C)c(OC)cc3F)OCOC2=CC1=O`, the figures for the IC50 with M14 and in the experiment with NCI-H460 were 230 nM and 650 nM, respectively.

On to `C=CC[C@H]1C[C@]2([C@@H](C)Cc3cc(C#N)c(OC)cc3F)OCOC2=CC1=O`, for which the 50% inhibitory concentration (IC50) came out at 37 nM in the experiment with M14 and 150 nM in the experiment with NCI-H460.

As for `C=CC[C@H]1C[C@]2([C@H](C)Cc3ccc(OC)cc3)OCOC2=CC1=O`, the IC50 in the experiment on M14 was 81 nM; in the experiment on NCI-H460 it was 120 nM.

On to `C=CC[C@H]1C[C@]2([C@H](C)Cc3ccc(OC)c(F)c3F)OCOC2=CC1=O`, for which the IC50 came to 3800 nM with M14 and 3300 nM in the experiment on NCI-H460.

On to `C=CC[C@H]1C[C@]2(CCc3ccc(OC)c(OC)c3)OCOC2=CC1=O`, for which the results for the IC50 with M14 and with NCI-H460 were 2000 nM and 3200 nM, respectively.

In the case of `C=CC[C@H]1C[C@]2([C@@H](C)Cc3cccc(OC)c3)OCOC2=CC1=O`, the values for the IC50 in the experiment with M14 and with NCI-H460 were 8800 nM and 10600 nM, respectively.

On to `C=CC[C@H]1C[C@]2([C@@H](C)Cc3cnc(OC)c(OC)c3)OCOC2=CC1=O`, for which the IC50 in the experiment with M14 and in the experiment with NCI-H460 was > 20000 nM each time.

Take `C=CC[C@H]1C[C@]2([C@@H](C)Cc3ccc(OC)c(Cl)c3)OCOC2=CC1=O`: the IC50 in the experiment with M14 was determined as 240 nM; in the experiment with NCI-H460 it was 640 nM.

With `C=CC[C@H]1C[C@]2([C@@H](C)Cc3cnc(OC)cc3F)OCOC2=CC1=O`, the IC50 is 8000 nM in the experiment on M14 and > 20000 nM with NCI-H460.

As for `C=CC[C@H]1C[C@]2([C@@H](C)Cc3ccc(OC)c(O)c3)OCOC2=CC1=O`, the IC50 amounted to 8 nM in the experiment with M14 and 80 nM in the experiment with NCI-H460.

Regarding `C=CC[C@H]1C[C@]2([C@@H](C)Cc3cc(O)c(OC)cc3F)OCOC2=CC1=O`, the half-maximal inhibitory concentration (IC50) with M14 came out at 9 nM; with NCI-H460, 33 nM.

Consider `C=CC[C@H]1C[C@]2([C@@H](C)Cc3cc(N)c(OC)cc3F)OCOC2=CC1=O`, for which the IC50 is 29 nM in the experiment with M14 and 160 nM with NCI-H460.

`C=CC[C@H]1C[C@]2([C@@H](C)Cc3ccc(OC(C)=O)cc3)OCOC2=CC1=O`: the IC50 with M14 and in the experiment with NCI-H460 was > 20000 nM in each case.

For `C=CC[C@H]1C[C@]2(C(CC)Cc3ccc(OC)c(OC)c3)OCOC2=CC1=O` (mixture of isomers), the IC50 in the experiment on M14 is 2600 nM; with NCI-H460, 11000 nM.

Consider `C=CC[C@H]1C[C@]2([C@@H](C)Cc3ccc(OC)c(C(N)=O)c3)OCOC2=CC1=O`, for which the IC50 in the experiment with M14 worked out at 12 nM; with NCI-H460, 66 nM.

As for `C=CC[C@H]1C[C@]2([C@@H](C)Cc3ccc(OC(F)(F)F)cc3)OCOC2=CC1=O`, the 50% inhibitory concentration (IC50) in the experiment on M14 is > 20000 nM; in the experiment with NCI-H460, 3800 nM.

In the case of `C=CC[C@H]1C[C@]2(C(C)Cc3ccc(OCC)cc3)OCOC2=CC1=O` (stereo not given in full), the IC50 in the experiment on M14 was 650 nM; in the experiment on NCI-H460, 280 nM.

Turning to `C=CC[C@H]1C[C@]2([C@@H](C)Cc3ccc(OC)c(NC(C)=O)c3)OCOC2=CC1=O`, the IC50 came to 85 nM in the experiment with M14 and 310 nM in the experiment with NCI-H460.

With `C=CC[C@H]1C[C@]2([C@@H](C)Cc3ccc(OC)c(N4CCOCC4)c3)OCOC2=CC1=O`, the IC50 with M14 and with NCI-H460 was > 20000 nM each time.

In the case of `C=CC[C@H]1C[C@]2([C@@H](C)Cc3ccc(OC)nc3)OCOC2=CC1=O`, the figures for the IC50 in the experiment on M14 and in the experiment on NCI-H460 were 180 nM and 330 nM, respectively.

Consider `C=CC[C@H]1C[C@]2([C@H](C)Cc3cc(F)c(OC)cc3F)OCOC2=CC1=O`, for which the IC50 with M14 turned out to be 10 nM; with NCI-H460 it was 35 nM.

Regarding `C=CC[C@H]1C[C@]2([C@@H](C)Cc3ccc(OC)c(C)c3)OCOC2=CC1=O`, the IC50 in the experiment on M14 stood at 410 nM; in the experiment on NCI-H460, 630 nM.

Regarding `C=CC[C@H]1C[C@]2([C@@H](C)Cc3cc(OC)c(OC)cc3F)OCOC2=CC1=O`, the IC50 in the experiment on M14 came to 14 nM; with NCI-H460 it was 120 nM.
